The values below come from ChEMBL document CHEMBL1800068 (J Med Chem, 2011).

The target in assay [1] is T1, Retinol-binding protein 4 (Homo sapiens, UniProt P02753). The experiment in a line: Binding affinity to immobilized His-tagged recombinant human sRBP assessed as inhibition of sRBP and detergent treated HEK293 membrane interaction at 10 uM after 1 hr by surface plasmon resonance assay.
For assay [2], the target named is T1, Retinol-binding protein 4. The experiment in a line: Binding affinity to His-tagged recombinant human sRBP expressed in Escherichia coli BL21(DE3) assessed as disruption of sRBP-TTR protein interaction at 100 uM after 1 hr by SDS-PAGE and silver staining method relative to 10 uM ROH. An outline of the steps: (§1)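 Compound was 100 μM, or 1, 10, 20, 50 and 100 μM for dose–response. Control was 10 μM ROH with no compound. Released free sRBP in the flow-through was analysed by SDS-PAGE; each run done at least three times.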

The target of assay [3] is T1, Retinol-binding protein 4. Kind of assay: Antagonist activity at His-tagged recombinant human sRBP expressed in Escherichia coli BL21(DE3) assessed as disruption of sRBP-TTR protein interaction after 2 hr by surface plasmon resonance assay. It is filed as functional. The gist of the method: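 SPR run at 25 °C on a Ni-NTA chip in HBS with 50 μM EDTA at 10 μL/min. Nickel activation, 5 min capture of 200 nM His-sRBP, 1 min compound pulse, then 5 min injection of 1 μM native untagged TTR preincubated with compound at 10 μM. Reference-surface corrected; regenerated with 0.3 mM EDTA; repeated three to five times.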

Assay [4] has as its target T1, Retinol-binding protein 4. The experiment in a line: Binding affinity to His-tagged recombinant human sRBP expressed in Escherichia coli BL21(DE3) assessed as disruption of sRBP-TTR protein interaction after 1 hr by SDS-PAGE and silver staining method. The gist of the method: as §1
The target in assay [5] is T1, Retinol-binding protein 4. The experiment in a line: Binding affinity to His-tagged recombinant human sRBP expressed in Pichia pastoris assessed as apparent dissociation constant after 5 mins by fluorescence spectrophotometric analysis. The settings on record: read-out: Kd(app).
Assay [6] addresses T1, Retinol-binding protein 4. The experiment in a line: Antagonist activity at His-tagged recombinant human sRBP […] assessed as disruption of ROH-sRBP-TTR protein interaction after 2 hr by TR-FRET assay. It is filed as functional. An outline of the steps: (§2)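 Apo His-sRBP (P. pastoris-expressed), 5 nM, with 100 nM biotinylated native TTR, 100 nM streptavidin-APC and 1 nM europium anti-His antibody. Inhibitor held at 10 μM while ROH was titrated, in 20 mM Tris-HCl pH 7.4, 150 mM NaCl, 1 mM EDTA, 0.01% BSA, 0.02% Tween 20.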

Assay [7] addresses T1, Retinol-binding protein 4. The experiment in a line: Antagonist activity at His-tagged recombinant human sRBP […] assessed as disruption of ROH-sRBP-TTR protein interaction after 2 hr by TR-FRET assay relative to control. It is filed as functional. The gist of the method: as §2

SMILES strings stand for the structures. The source made the active and inactive calls. The rule behind the calls is not given here.

Consider `CC1=C(/C=C/C(C)=C/C=C/C(C)=C/C(=O)Nc2ccc(O)cc2)C(C)(C)CCC1`, for which the outcome in assay [1] was inactive. Also, the fold change (FC) in assay [2] is 3. For the same compound, the outcome in assay [3] was Active.

Take `COC(=O)COc1ccc(NC(=O)/C=C(C)/C=C/C=C(C)/C=C/C2=C(C)CCCC2(C)C)cc1`: the outcome in assay [1] and in assay [4] was Active. Also, the Kd in assay [5] came out at 131 nM. Also, the EC50 in assay [6] was 1260 nM. Further, the outcome in assay [3] was inactive. The Ratio EC50 in assay [7] stood at 15.
